# Source: PubChem
# Only some compounds are listed: those with a hit (about 3.3% of all), similar ones and a draw of the others.
# ABCG2 block: human ABCG2 inhibition, ABCB1 as counter-screen; Q9UNQ0; IgMXP3 cells, JC-1 efflux, flow cytometry; inhibition, % at 6.6 µM; actives 0.1% (n = 190,000);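 active = inhibition above 80%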
#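 Test system: IgMXP3 (ABCG2) plus far-red-tagged CCRF-Adr (ABCB1) cells / Amount: 3 million cells/mL in well / Reagent: JC-1 transporter substrate / Timing: 10 min compound exposure, 25 °C / Signal: flow cytometry, 530 nm JC-1 signal / Read-out: percent efflux inhibition, scaled nicardipine 100% to DMSO 0% / Benchmarks: nicardipine as high control, DMSO as low control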
# ABCB1 block: inhibitors of human ABCB1 transporter, ABCG2 counter-screen | P08183 | CCRF-Adr cells, JC-1 efflux, flow cytometry | inhibition, % at 6.6 µM | actives 0.067% (n = 190,000) | AID 1326; in the data active = inhibition above about 40%;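 note: higher value means more JC-1 retained so stronger ABCB1 efflux block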
# PMI act hi M6P: activators of human phosphomannose isomerase at near-saturating mannose 6-phosphate; actives 0.34% (n = 190,000); coupled PMI enzyme assay, resazurin fluorescence, 20 min; stronger effect = higher value; 1 = untreated enzyme, 0 = substrate-free blank; AID 1216; activation factor at 20 µM;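 active = activation factor of 2 or more at 20 µM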
# Target sequence (P34949 whole entry, looked up): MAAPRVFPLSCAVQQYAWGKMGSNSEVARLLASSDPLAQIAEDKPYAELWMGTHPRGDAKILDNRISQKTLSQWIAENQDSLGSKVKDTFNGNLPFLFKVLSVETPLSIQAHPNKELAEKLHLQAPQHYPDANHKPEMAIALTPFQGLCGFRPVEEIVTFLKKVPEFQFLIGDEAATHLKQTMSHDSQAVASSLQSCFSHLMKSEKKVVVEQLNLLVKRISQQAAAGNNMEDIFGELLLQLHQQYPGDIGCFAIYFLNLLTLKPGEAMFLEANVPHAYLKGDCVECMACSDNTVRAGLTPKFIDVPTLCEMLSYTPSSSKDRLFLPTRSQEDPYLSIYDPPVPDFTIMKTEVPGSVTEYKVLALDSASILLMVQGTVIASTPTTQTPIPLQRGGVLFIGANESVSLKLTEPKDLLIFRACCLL
#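 Test system: Human PMI in coupled enzyme assay | Input: 15 ng/mL PMI | Medium: HEPES-buffered pH 7.4 with magnesium and detergent | Compound: One concentration, 20 µM, in 1% DMSO | Incubation: Enzyme reaction with compound 20 min at room temperature | Detection: Diaphorase-driven resazurin-to-resorufin fluorescence, excitation 544, emission 590 nm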
# ROMK mod: human ROMK K+ channel modulation, primary screen | Tet-inducible ROMK, thallium flux fluorescence; actives lie on both sides | B-score at 10 µM | actives 2% (n = 130,000);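 active = signal ratio slope over the read window, or its plate-corrected B-score, at least 3 SD from the plate mean, either direction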;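 note: B-score of the F/F0 ratio slope over 7 to 12 s after thallium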
# Target sequence (P48048 whole entry, looked up): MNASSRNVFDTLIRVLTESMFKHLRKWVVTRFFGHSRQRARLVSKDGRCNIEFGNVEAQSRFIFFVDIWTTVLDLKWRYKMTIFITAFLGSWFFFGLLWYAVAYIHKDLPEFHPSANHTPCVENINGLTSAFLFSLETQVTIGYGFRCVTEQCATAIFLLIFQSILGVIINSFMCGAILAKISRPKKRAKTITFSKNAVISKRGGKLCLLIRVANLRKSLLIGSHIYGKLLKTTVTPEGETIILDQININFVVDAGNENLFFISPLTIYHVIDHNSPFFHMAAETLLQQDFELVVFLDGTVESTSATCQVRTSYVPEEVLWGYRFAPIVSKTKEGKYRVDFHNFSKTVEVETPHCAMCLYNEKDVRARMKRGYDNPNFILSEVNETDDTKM
# Cl transport mod: modulates chloride dependent transport by human KCC2 | Q9H2X9 | KCC2 cells, thallium flux FluoZin-2 fluorescence | B-score of Tl+ flux slope (higher = more flux/activation; lower = inhibition) at 10 µM | actives 2.2% (n = 190,000);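 active = thallium flux slope and its plate-corrected score both differing from the plate sample mean at a set confidence after two filtering rounds, in either direction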;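 note: slope of fluorescence scaled to starting intensity during 10 to 20 s after thallium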
# PMI act: phosphomannose isomerase (human) activation | purified human PMI, coupled resazurin fluorescence, 20 min; stronger effect = higher value; 1 = vehicle control, 0 substrate-free wells | activation factor at 20 µM | actives 0.005% (n = 190,000);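 active = activation factor of 2 or more at 20 µM, relative to plate controls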
# KCC2 secondary: KCC2 (human) modulation, secondary assay; shares compounds with Cl transport mod; HEK293-KCC2, thallium flux, FluoZin2 fluorescence; stronger effect = higher value; normalised thallium flux (F/F0 slope) at 10 µM; actives 15% (n = 3,700); AID 1713;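 active = thallium flux slope above the same plate's solvent-only control mean plus 3 SD; inconclusive = the two replicate wells disagree; inactive = no significant difference from solvent-only control wells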
# KCC2 bumet counter: thallium flux despite bumetanide block in KCC2 cells, secondary assay 3; shares compounds with Cl transport mod; HEK293-KCC2 + bumetanide/ouabain, thallium flux FluoZin2; stronger effect = higher value; normalized thallium flux at 10 µM; actives 49% (n = 3,700); AID 1714;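 active = thallium entry rate above the same plate's blocked-transporter control wells by more than 3 SD; inconclusive = the two repeat wells disagree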;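 note: raw slope of fluorescence over initial fluorescence between 10 and 20 s after thallium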
# KCC2 sec2: KCC2 (human) modulation, second secondary assay | normalized thallium flux at 10 µM | HEK293-KCC2, thallium flux FluoZin2 fluorescence; actives lie on both sides; F/F0 rise rate, 10–20 s post-thallium | shares compounds with Cl transport mod | actives 23% (n = 3,700);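 active = thallium flux slope more than 3 SD above or below the plate's solvent-only control mean, mostly below; inconclusive = the two repeat wells disagreed; inactive = no significant shift from solvent-only controls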
# HEK counter1: acts in parental HEK cells, KCC2 counter-screen; shares compounds with Cl transport mod; HEK293 parental cells, thallium flux FluoZin2, ouabain; baseline-ratio fluorescence slope, 10–20 s after thallium; thallium flux rate (normalised fluorescence) at 10 µM; actives 46% (n = 3,700); AID 1716;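 active = thallium flux rate significantly above the same plate's solvent-only control wells, beyond their mean plus 3 SD; inconclusive = the two replicate wells gave conflicting results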
# KCC2 ouabain: modulates human KCC2 on retest with ouabain. shares compounds with Cl transport mod. HEK293-KCC2, thallium flux FluoZin2 fluorescence; bidirectional: low = inhibitor, high = activator. raw Tl+ flux slope (below DMSO = inhibition, above = activation) at 10 µM. actives 48% (n = 3,700);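 active = thallium flux slope beyond 3 SD from same-plate DMSO control mean in most replicates, usually higher, sometimes lower; inconclusive = repeat tests gave conflicting results; inactive = no significant difference from controls in most replicates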;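 note: slope of initial-normalized fluorescence between seconds 10 and 20 after thallium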
# HEK293 Tl flux2: counter-screen for KCC2 modulators: effect in parental HEK293 cells. shares compounds with Cl transport mod. thallium flux FluoZin-2 fluorescence slope. thallium flux slope at 10 µM. actives 33% (n = 3,700). AID 1718;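 active = thallium flux slope above the same plate's solvent-control mean plus 3 SD in both duplicate wells; inconclusive = duplicate wells that disagreed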;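 note: run without ouabain in cells lacking the KCC2 cotransporter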
# Numbers stand for hits; . = inactive; ? = inconclusive; / = no result shown.
SMILES,ABCG2 block,ABCB1 block,PMI act hi M6P,ROMK mod,Cl transport mod,PMI act,KCC2 secondary,KCC2 bumet counter,KCC2 sec2,HEK counter1,KCC2 ouabain,HEK293 Tl flux2
COc1cc(C(=O)N2CCC(O)(c3ccccc3)CC2)cc(OC)c1OC,.,.,.,.,.,.,/,/,/,/,/,/
CCSC(=S)c1c(C)[nH]n(-c2ccccc2)c1=O,/,/,/,/,101,/,0.0461,0.0995,.,0.0606,0.0675,0.0284
Cc1ccc(C(=O)NC(=S)NNS(=O)(=O)c2ccc(C)cc2)cc1,.,.,.,.,6.17,.,0.0173,0.0234,.,0.00924,.,0.0124
Cc1cc(NC(=O)CSc2nc3ccccc3c(=O)n2Cc2ccc(F)cc2)no1,.,.,.,.,3.47,.,.,0.0185,.,?,?,?
Cc1ccc(C(=O)CC2(O)C(=O)N(C)c3ccc(Br)cc32)c(C)c1 (centres undefined),.,.,.,/,-3.63,.,.,?,.,0.00897,.,.
CCNC(=S)N=Nc1c(O)[nH]c2ccc(C(C)C)cc12,.,.,.,.,10.3,.,?,0.0209,.,0.0222,0.026,0.0161
CC(C)OC(=O)C1C2C=CC3(CN(Cc4cccs4)C(=O)C13)O2 (centres undefined),.,.,.,/,.,.,/,/,/,/,/,/
c1ccc(-c2nnc3ccc(N4CCCC4)nn23)cc1,.,.,.,/,.,.,/,/,/,/,/,/
COC(=O)c1cc(NS(=O)(=O)c2ccc(C(C)C)cc2)ccc1N1CCOCC1,/,/,/,.,.,/,/,/,/,/,/,/
CCN(CC)Cc1c(O)ccc2c(C)c(CC(=O)OC)c(=O)oc12,.,.,.,.,/,.,.,?,.,.,.,.
Cc1cccc(N=C2NN=C(c3ccccc3F)CS2)c1C,.,.,.,.,10.7,.,.,0.0126,.,0.0175,0.0263,?
CCOC(=O)C1CCCN(C(=O)c2ccco2)C1 (centres undefined),.,.,.,/,.,.,/,/,/,/,/,/
O=C(C1=COCCO1)N1CCN(C(c2ccccc2)c2ccccc2)CC1,.,.,.,/,.,.,/,/,/,/,/,/
O=C(CN1CCOCC1)N/N=C/c1ccc(-c2cccc(Cl)c2Cl)o1,/,/,/,/,.,/,/,/,/,/,/,/
Cn1c(C(=O)O)cc2c(=O)n3ccccc3nc21,/,/,/,/,.,/,/,/,/,/,/,/
C=CCn1c(CNC(=O)c2cccs2)nnc1SCC(=O)c1ccc(Br)cc1,.,.,.,/,-5.1,.,.,.,.,.,0.037,.
O=C1CN(C(=O)COC(=O)CCC(=O)c2ccc3c(c2)OCCO3)c2ccccc2N1,.,.,.,/,-4.4,.,.,.,0.024,.,.,.
O=C(Nc1nnc(-c2ccncc2)o1)c1ccccc1F,.,.,.,.,.,.,/,/,/,/,/,/
COc1ccc(C(=O)N(C)Cc2ccccc2)cc1Br,.,.,.,/,.,.,/,/,/,/,/,/
COc1ccc(S(=O)(=O)N2CCC(C(=O)N3CCc4ccccc4C3)CC2)cc1C,.,.,.,.,-3.53,.,.,.,0.0244,.,0.0149,.
COc1cc(/C=C(\C#N)C(=O)NC2CCCCC2C)ccc1OS(=O)(=O)c1ccc(C)cc1 (centres undefined),.,.,.,/,.,.,/,/,/,/,/,/
O=C(CNCCc1ccccc1)N1CCc2ccccc2C1,.,.,.,.,.,.,/,/,/,/,/,/
O=C(Nc1nc(SCc2ccc(F)cc2)ns1)c1ccco1,.,.,.,.,-3.72,.,.,?,0.0213,?,0.0118,.
O=C(CSc1nnc(-c2ccccc2O)o1)Oc1ccc(OCc2ccccc2)cc1,.,.,.,.,/,.,/,/,/,/,/,/
CCCCCC(=O)Nc1ccc(Cl)cn1,.,.,.,.,.,.,/,/,/,/,/,/
SMILES,ABCG2 block,ABCB1 block,PMI act hi M6P,ROMK mod,Cl transport mod,PMI act,KCC2 secondary,KCC2 bumet counter,KCC2 sec2,HEK counter1,KCC2 ouabain,HEK293 Tl flux2
COc1ccc(OCC(=O)NNC(=O)c2cc3ccccc3o2)cc1,.,.,.,.,5.1,.,0.013,0.017,.,?,?,.
Cc1cccc(/C=C(\C(=O)C(=O)O)c2ccc3ccccc3n2)c1,.,.,.,.,.,.,/,/,/,/,/,/
O=C(CCCN1C(=O)/C(=C/c2cccc(Br)c2)SC1=S)Nc1ccccn1,.,.,.,/,/,.,/,/,/,/,/,/
Cc1cc(-c2cccs2)c(C#N)c(=S)[nH]1,/,/,/,.,32.5,/,0.0242,0.0343,?,?,0.038,?
O=C(O)C(=O)/C(=C\c1cccc(Cl)c1)c1ccc2ccccc2n1,.,.,.,.,11,.,.,0.022,.,0.023,?,0.016
Fc1ccc(F)c(C2=NNC(=Nc3ccccc3F)SC2)c1,.,.,.,.,5.85,.,.,0.0106,.,0.0115,0.0258,0.0144
N#C/C(=C\c1ccc(O)c([N+](=O)[O-])c1)c1nc2ccccc2s1,.,.,.,.,-6.2,.,.,.,.,.,0.013,.
Cn1c(SCc2c(Cl)cccc2Cl)nnc1-c1cccs1,.,.,.,/,-4.6,.,.,.,.,?,?,.
Cc1nn(-c2ccccc2)c2sc(-c3n[nH]c(=S)o3)cc12,.,.,.,.,6.26,.,0.0145,0.0284,.,0.0139,?,0.0129
O=[N+]([O-])c1ccc(/C=N/NC(=S)Nc2ccccc2C(F)(F)F)o1,.,.,.,.,20.6,.,.,0.0463,0.0505,0.0266,0.0538,0.0212
COCCCNC(CC(=O)Nc1ccccc1C(=O)OC)C(=O)O (centres undefined),/,/,/,/,.,/,/,/,/,/,/,/
CCC(OC(=O)c1nsc(Cl)c1Cl)C(=O)NC(C)(C)C (centres undefined),.,.,.,.,.,.,/,/,/,/,/,/
Cn1c(-c2ccc(F)cc2)cnc1SCC(=O)N1CCCc2ccccc21,.,.,.,.,.,.,/,/,/,/,/,/
